Results published in publication PMC7993229 (Oncoimmunology, 2021).

Tests used:
[1] = system: bone marrow-derived dendritic cells (BMDCs); test: Dendritic cell activation; type: cell-based, C57/BL6 mice; conditions: mouse BMDCs
Method in brief: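 Bone marrow flushed from C57BL/6 femurs was cultured 6 days in RPMI with 20 ng/mL mouse GM-CSF and 20 ng/mL mouse IL-4 to give immature DCs. Cells were pretreated 1 h with test compound, then given 1 μg/mL LPS ± 0.037 μM PGE2 for 18 h. Supernatant TNF-α was read with a Meso Scale Discovery mouse panel.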

human CD8+ T cells = test: MF-766 and pembrolizumab combination in human CD8+ T cells; type: cell-based; conditions: for CD8+ T cell viability: Fig S2B
Method in brief: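 CD8+ T cells were purified from frozen healthy-donor PBMCs and seeded at 1 × 10^5 cells/well in RPMI-1640 with 10% heat-inactivated FBS and 2 mM L-glutamine. Test compound was titrated from 3 µM in 3-fold steps ± PGE2 (10 nM), with pembrolizumab or human IgG4 isotype at 20 µg/mL. Cells were activated with anti-CD3/CD28 beads plus 100 U/mL IL-2 for 24 h at 37°C; IFN-γ was read by Meso Scale Discovery.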

[2] = system: human monocyte-derived DCs; test: Dendritic cell activation; type: cell-based
Method in brief: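 Commercially sourced human dendritic cells were pretreated 1 h with test compound. They were then stimulated with 1 μg/mL LPS with or without 0.037 μM PGE2 for 18 h. TNF-α in the medium was quantified with a Meso Scale Discovery human pro-inflammatory panel.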

CRC patient blood = test: Ex vivo whole blood LPS-stimulated TNF-α assay; type: cell-based, human; conditions: 1 μg/mL LPS + PGE2
Method in brief: (§1)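 Blood was collected in sodium heparin. Healthy-donor blood was used fresh on assay day; CRC patient blood was drawn 1 day before and shipped overnight. Samples were pretreated 1 h with test compound, then stimulated with 1 μg/mL LPS (final) ± 0.037 μM PGE2 for 18 h. After centrifugation, TNF-α in the supernatant was measured by Meso Scale Discovery.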

[3] = system: human primary tumor histoculture; test: Human tumor histoculture; type: cell-based; conditions: histoculture system
Method in brief: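 Tumor tissue was trimmed of fat, cut into ~400 µm slices and cultured at the air–liquid interface (37°C, 5% CO2) in DMEM with 10% FBS and penicillin/streptomycin. Slices were stimulated with 50 ng/mL anti-human CD3 plus test compound or DMSO for 48 h. IFN-γ, IL-2 and TNF-α were measured by Meso Scale Discovery and expressed as fold change vs DMSO (mean ± S.E.M, n = 8).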

[4] = Pharmacokinetic parameters of MF-766 in mice; conditions: female, C57/B6, mouse, in vivo, po
[5] = system: healthy human whole blood; test: Ex vivo whole blood LPS-stimulated TNF-α assay; type: cell-based; conditions: 1 μg/mL LPS + PGE2
Method in brief: as §1

THP-1 cells = test: THP-1 LPS-stimulated TNF-α assay; type: cell-based, human; conditions: 1 h pretreatment, 1 μg/mL LPS + PGE2
Method in brief: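 THP-1 monocytes were preincubated 1 h with graded test compound concentrations. They were then stimulated with 1 μg/mL LPS, with or without 0.33 μM PGE2, for 18 h. Cells were centrifuged and TNF-α in the supernatant was quantified by Meso Scale Discovery.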

Human NK cells = test: Natural killer cell activation; type: cell-based
[6] = rat AIA model; cited from earlier work
[7] = system: PGE2-induced MDSCs / autologous CD8+ T cells; test: Suppressive myeloid cell and T-cell co-culture assay; type: cell-based, human; conditions: 1:4 ratio, anti-CD3/CD28 beads, vs DMSO control; MF-766 10, 1, 0.1, 0.01 μM
EMT6 tumors [8] = test: EMT6 syngeneic tumor model efficacy study; type: in vivo, BALB/c mouse; conditions: MF-766 30 mpk
Method in brief: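 EMT6 cells (0.5 × 10^6) were implanted s.c. in the right flank of female BALB/cAnN mice aged 6–8 weeks. Treatment started at a mean tumor volume of 100 mm3 (75–125). Test compound 30 mg/kg in 10% Tween 80 was dosed orally QDx28; anti-PD-1 10 mg/kg i.p. Q4Dx4. Tumor volume = 0.5 × L × W². Relative tumor volume and TGI (%) were derived vs control; n = 9–12; one-way ANOVA vs vehicle/isotype.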

CT26 tumors [9] = test: Flow cytometry of immune infiltrates in CT26 tumors; type: in vivo, mouse
Method in brief: (§2)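 Mice bearing 100 mm3 tumors were dosed as in the efficacy schedule, and tumors were harvested on day 8. Tumors were weighed, enzymatically dissociated and filtered (70 µm). Then 2–3 million cells were stained with fixable viability dye, Fc-blocked 10 min on ice and surface-stained 30 min on ice. Populations were gated within viable CD45+ singlets (NK CD3−CD335+CD49b+; gMDSC CD11b+Ly6G+; macrophages; DCs) and reported as % CD45+ and cells/mg tumor; n = 9–10.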

EMT6 tumors [10] = test: Flow cytometry of immune infiltrates in EMT6 tumors; type: in vivo, mouse; conditions: EMT6, single-agent treatment
Method in brief: as §2

CT26 tumors [11] = test: CT26 syngeneic tumor model efficacy study; type: in vivo, BALB/c mouse
Method in brief: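 Female BALB/cAnN mice (6–8 weeks) received 0.5 × 10^6 CT26 cells s.c. in the lower right flank. Dosing began at a mean tumor volume of 100 mm3 (75–125). Test compound 30 mg/kg (10% Tween 80) or vehicle was given orally QDx21; anti-PD-1 or isotype was given 10 mg/kg i.p. Q4Dx4. Volume = 0.5 × L × W², followed 60 days. RTV and TGI (%) were calculated; n = 9–12; one-way ANOVA vs vehicle/isotype.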

[12] = first-in-human clinical study; cited from earlier work
primary tumor digests = test: Anti-CD3-stimulated primary tumor digest culture; type: cell-based, human; conditions: without PGE2 spike
Method in brief: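 Cells were plated at 0.1 × 10^6/well, from four donors, and cultured 48 h. IFN-γ and TNF-α in supernatants were read on a Meso Scale Discovery platform; technical-replicate means were taken per donor.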

For CCCCC[C@H](O)/C=C/[C@H]1[C@H](O)CC(=O)[C@@H]1C/C=C\CCCC(=O)O [PGE2, Prostaglandin E2, reference compound], the “suppression of TNF-α production” value ([1]; compared to LPS alone) was ~ 30%, the “CD8+ T cell viability” value (human CD8+ T cells) was “Neither PGE2 nor MF-766 addition affected” and the “suppression of TNF-α production” value ([2]; compared to LPS alone) was ~ 30%.
For O=C(O)c1ccc(C2(NC(=O)c3cccc4ccn(Cc5ccc(C(F)(F)F)cc5)c34)CC2)cc1 [MF-766, 4-[1-[([1-[4-(trifluoromethyl)benzyl]-1H-indol-7-yl]carbonyl)amino]cyclopropyl]be nzoic acid], the “restoration of PGE2-suppressed TNF-α production” value (“restoration” below) ([1]; 1 μg/mL LPS + PGE2) was “fully restored”, the “restoration” value (CRC patient blood) was “partially restored” and the “anti-CD3–stimulated IFN-γ, IL-2, and TNF-α secretion” value [3] was “increase”. For the same compound, the “CD8+ T cell viability” value (human CD8+ T cells) was “Neither PGE2 nor MF-766 addition affected”, the “reversal of PGE2-mediated inhibition of IFN-γ production” value (human CD8+ T cells; PGE2 10 nM, anti-CD3/CD28 beads, 24 hours, MF-766 alone) was “reversed PGE2-mediated inhibition of IFN-γ production” and the AUC(0-t) ([4]; 30 mg/kg) was 57.5 ± 10.8 µM·h. For the same compound, the Cmax ([4]; 30 mg/kg) was 15 ± 4.37 µM, the Tmax ([4]; 30 mg/kg) was 30 min and the AUC(0-t) ([4]; 100 mg/kg) was 255 ± 97.3 µM·h. The Cmax ([4]; 100 mg/kg) was 24.1 ± 6.01 µM, the Tmax ([4]; 100 mg/kg) was 30 min and the “reversal of PGE2 suppression of LPS-stimulated TNF-α production” value [5] was “partially reversed”. For the same compound, the “restoration” value ([2]; 1 μg/mL LPS + PGE2) was “fully restored”, the “reversal of PGE2-decreased LPS-stimulated TNF-α production” value (THP-1 cells) was “fully reversed” and the “reversal of PGE2-suppressed IFN-γ secretion” value (Human NK cells; 1 h pretreatment, 50 ng/mL IL-2 ± PGE2 overnight) was “reversed by pretreatment with MF-766 in a dose-dependent manner”. The NK cell viability (Human NK cells; conditions of Figure 2b (Fig S2A)) was “not affected”, the “potency compared to other COX-2 inhibitors, including celecoxib and MF-tricyclic” value [6] was “greater than 200 fold” and the “reversal of MDSC/PGE2 suppression of IFN-γ release from CD8+ T cells” value [7] was “reversed by MF-766 in a dose-dependent manner”. For the same compound, the single-agent activity (EMT6 tumors [8]) was “did not show single-agent activity”, the “MHCII high/low macrophage ratio” value (CT26 tumors [9]; CT26) was “increased” and the “NK cells, percentage in CD45+ fraction and absolute number per mg tumor” value (CT26 tumors [9]; CT26, D8) was “significantly enriched”. The “CD3+ T cells, frequency of CD45+ cells and absolute numbers in the tumor” value (CT26 tumors [9]; CT26, D8, primarily CD8+ T cells, not CD4+) was “significant enrichment”, the “absolute numbers of tumor-infiltrating CD45+ leukocytes per mg tumor” value (CT26 tumors [9]; CT26, D8 post-therapy) was “significantly increased” and the “CD8+ DCs” value (CT26 tumors [9]; CT26, single-agent treatment) was “remarkable increase”. For the same compound, the CT26 tumor weight (CT26 tumors [9]; day 8, difference did not reach statistical significance) was “trend toward reduction in size”, the “CD8+ or NK cell infiltration into tumors” value (EMT6 tumors [10]) was “did not significantly increase” and the “percentage of gMDSCs” value (EMT6 tumors [10]; absolute numbers per mg not significant) was “significantly decreased”. For the same compound, the “tumor progression on monotherapy” value (CT26 tumors [11]; MF-766 30 mpk monotherapy) was “all tumors progressed” and the tumor volume reduction (CT26 tumors [11]; compared to vehicle/isotype treated group, MF-766 30 mpk, muDX400 10 mpk) was 49%.
For C[C@H](NC(=O)c1c(C(F)F)nn(C)c1Oc1cccc(C(F)(F)F)c1)c1ccc(C(=O)O)cc1 [E-7046], the tolerability [12] is given as “well tolerated”.
With “pembrolizumab: humanized monoclonal immunoglobulin (Ig)G4 antibody against PD-1” the “IFN-γ and TNF-α secretion” value (primary tumor digests) was “enhanced”.
